# Results reported in PubChem BioAssay.
# Activity calls are given as the source filed them.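 The calls were made as follows, unless noted: active = fluorescence slope higher than the sample average by over 3 SD (cut at about -0.22 in these data, passing the limit was not always enough); inactive = the rest.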
# What was measured:
# [1] = inhibitors of TNFa-induced NFkB p65 translocation, primary screen, imaging, HUVEC, MLSMR starter and 10KST1 sets (AID 438;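 active = inhibition above 20% together with a positive visual image hit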;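 also: compound added about 3h40 before a 20 min TNFalpha stimulation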;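 as to inhibition: signal is the nuclear over cytoplasmic p65 intensity ratio per well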); details: HUVEC TNFa-induced p65 nuclear translocation; cell count: measured here: nuclei count (cytotoxicity indicator), at 2.08 µM; inhibition: at 2 µM, stronger effect = higher value, 0% TNFa-plus-vehicle, 100% no-TNFa wells
# [2] = endothelial E-selectin expression blockers – imaging, HUVEC, immunofluorescence, MLSMR starter and 10KST1 sets, primary screen (AID 487;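 active = visually confirmed hit in the image check and inhibition above 20%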;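 as to inhibition: signal is fraction of cell area covered by stained E-selectin grains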;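 as to nuclei count: 100% = median nuclei count of all wells on the same plate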); details: HUVEC TNFalpha-induced E-selectin immunofluorescence imaging, at 2 µM; inhibition: stronger effect = higher value; nuclei count: measured here: cell number, toxicity
# [3] = Primary imaging screen for DUSP6 inhibitors that restore phospho-Erk in transfected HeLa cells, chemical complementation (AID 609;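 active = compounds giving at least 50% inhibition in the cell-based MKP-3 phosphatase rescue imaging test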;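 as to inhibition: phospho-Erk level distribution per well compared with pooled transfected vehicle control wells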); details: HeLa MKP-3 transfected, phospho-Erk imaging KS statistic, at 10 µM, cells stimulated with TPA for 15 min
# [4] = molecular target: Dual specificity protein phosphatase 6 (Homo sapiens) (UniProt Q16828); test: as above; details: HeLa MKP-3 transfected, phospho-Erk imaging KS statistic; at 10 µM; stronger effect = higher value; cells stimulated with TPA for 15 min
# Chain of Dual specificity protein phosphatase 6 (Homo sapiens) (Q16828 whole entry, looked up): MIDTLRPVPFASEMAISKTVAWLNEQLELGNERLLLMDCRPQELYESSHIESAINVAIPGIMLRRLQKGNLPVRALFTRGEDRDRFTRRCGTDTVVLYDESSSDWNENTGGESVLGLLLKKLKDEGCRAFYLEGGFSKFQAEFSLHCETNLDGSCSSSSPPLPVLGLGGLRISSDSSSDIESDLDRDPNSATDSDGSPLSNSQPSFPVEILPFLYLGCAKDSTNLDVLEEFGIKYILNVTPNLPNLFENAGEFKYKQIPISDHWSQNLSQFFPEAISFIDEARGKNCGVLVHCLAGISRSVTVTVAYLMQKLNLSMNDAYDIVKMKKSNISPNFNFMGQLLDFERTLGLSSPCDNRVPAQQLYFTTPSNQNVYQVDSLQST
# [5] = molecular target: Voltage-gated potassium channel subunit beta-2 (Rattus norvegicus) (UniProt P62483); test: inhibitors of rat Kvbeta2 reductase activity – biochemical, NADPH fluorescence, primary screen (AID 622); details: recombinant KvBeta, 4-cyanobenzaldehyde reduction, at 10 µM, stronger effect = higher value;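 also: slope of raw intensity against log time taken from 70 to 1610 s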
# Chain of Voltage-gated potassium channel subunit beta-2 (Rattus norvegicus) (P62483 whole entry, looked up): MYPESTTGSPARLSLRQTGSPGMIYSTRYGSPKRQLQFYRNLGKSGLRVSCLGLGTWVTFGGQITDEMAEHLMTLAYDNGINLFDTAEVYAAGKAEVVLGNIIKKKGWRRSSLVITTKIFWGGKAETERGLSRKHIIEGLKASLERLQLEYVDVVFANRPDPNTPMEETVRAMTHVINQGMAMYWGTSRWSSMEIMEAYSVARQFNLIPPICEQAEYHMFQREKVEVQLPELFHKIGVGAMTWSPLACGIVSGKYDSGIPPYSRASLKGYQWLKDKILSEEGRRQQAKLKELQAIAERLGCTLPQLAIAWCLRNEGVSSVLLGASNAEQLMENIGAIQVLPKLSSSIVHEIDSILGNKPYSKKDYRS
# [6] = molecular target: Voltage-gated potassium channel subunit beta-2 (Rattus norvegicus) (UniProt P62483); test: enhancers of rat Kvbeta2 NADPH turnover – biochemical, NADPH fluorescence, primary screen (AID 623;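 active = NADPH fluorescence slope more negative than the mean of all samples by about 3 SD, 99.7% confidence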;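 also: fluorescence intensity change per second fitted from 20 to 320 s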); details: Recombinant KvBeta, NADPH fluorescence decrease slope, 10 min; at 10 µM; stronger effect = lower value
# [7] = molecular target: Alpha-2C adrenergic receptor (Homo sapiens) (UniProt P18825); test: compounds altering alpha2C-coupled GIRK flux – cell-based, HEK293 alpha2C/GIRK1/2, thallium flux, primary screen (AID 624;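 active = fluorescence slope after compound addition differing from the mean of all screened samples at 99.7% confidence, in either direction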;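 also: slope of fluorescence ratio to pre-addition baseline per second over 15 to 24 s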); details: thallium flux BTC fluorescence, at 10 µM, actives lie on both sides
# Chain of Alpha-2C adrenergic receptor (Homo sapiens) (P18825 whole entry, looked up): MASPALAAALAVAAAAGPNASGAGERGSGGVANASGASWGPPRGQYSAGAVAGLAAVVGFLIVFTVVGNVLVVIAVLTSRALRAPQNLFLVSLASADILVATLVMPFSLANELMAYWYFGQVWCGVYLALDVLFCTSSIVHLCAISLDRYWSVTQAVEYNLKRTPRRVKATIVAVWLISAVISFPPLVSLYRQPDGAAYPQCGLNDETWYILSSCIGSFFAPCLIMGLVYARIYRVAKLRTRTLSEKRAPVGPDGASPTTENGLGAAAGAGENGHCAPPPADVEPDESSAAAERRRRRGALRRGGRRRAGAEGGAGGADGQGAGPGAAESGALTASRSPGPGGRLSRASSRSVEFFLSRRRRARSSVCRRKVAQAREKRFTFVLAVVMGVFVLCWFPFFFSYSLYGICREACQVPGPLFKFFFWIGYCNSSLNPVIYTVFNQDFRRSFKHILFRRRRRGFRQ
# [8] = inhibitors of larval lipid processing in zebrafish, primary screen, whole organism, PED6 fluorescence, gall bladder and intestine (AID 686;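 active = a full or partial loss of lipid-probe fluorescence in the fish gall bladder, intestine or both, judged by eye; inactive = no fluorescence loss, or compound toxic to the fish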;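 also: larvae 5 to 7 days old with five fish per well; signal comes from phospholipase A2 cleavage of quenched PED6 carried via bile; overnight exposure to compound and PED6 before scoring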); details: Zebrafish larvae PED6 lipid processing, fluorescence scoring; screened at 20 µM (by protocol)
# How it was run: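 Test system – live zebrafish larvae aged 5-7 days, whole organism · Buffer or medium – E3 fish medium · Reagent – quenched phospholipase substrate PED6, 100 nM final, ingested by larvae · Doses – 20 µM single dose · Incubation – overnight compound and PED6 incubation · Technique – visual fluorescence microscopy scoring of gall bladder, gut · Read-out basis – visual per-well fluorescence inhibition score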
# [9] = loss of swimming-algae plug formation – whole organism, Chlamydomonas reinhardtii, WT vs cilia-less mutant, absorbance, 96-well, primary screen (AID 463189;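 active = inhibition at or above 50% relative to wild type and mutant plate controls; inactive = inhibition below 50%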;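 also: 0% = wild type cc124 cells in DMSO and 100% = ciliumless bld1 mutant cells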); details: Chlamydomonas reinhardtii gravitaxis, OD600 absorbance, 2 days; at 10 µM; stronger effect = higher value
# [10] = measured here: cell density z-score
# [11] = measured here: nuclear c-Myc green intensity z-score
# [12] = measured here: nuclear pErk red intensity z-score, stronger effect = higher value
SMILES,cell count [1],inhibition [1],inhibition [2],nuclei count [2] [%],"z-score [3, 10]","z-score [3, 11]","z-score [3, 12]",inhibition [4],fluorescence slope [5],NADPH fluorescence slope [6],slope [7],outcome [8],inhibition [9]
N#Cc1c(-c2ccccc2Cl)cc(C2CC2)nc1N,577,-16.2% (inactive),-31.3% (inactive),172,0.235,-0.47,0.466,-2.47% (inactive),-0.415 (inactive),-2.4e-05 (inactive),0.00637 (inactive),inactive,-9.3% (inactive)
COc1cccc(/C(O)=C2\C(=O)C(=O)N(c3ccccn3)C2c2ccccc2OC)c1 (stereo unspecified),512,-5.9% (inactive),-90.1% (inactive),126,1.61,0.206,-0.573,12.3% (inactive),-0.54 (inactive),-2.1e-05 (inactive),0.00547 (inactive),inactive,-14.1% (inactive)
C#CCSC1=C(C#N)C(c2cccs2)C(C(=O)OCC)=C(C)N1 (stereo unspecified),674,-1.7% (inactive),-59.4% (inactive),167,-0.719,0.591,0.242,-7.28% (inactive),-0.417 (inactive),4.3e-06 (inactive),0.00405 (inactive),inactive,-6.51% (inactive)
CCOC(=O)c1ccc(N=CC2=C(O)CC(c3ccco3)CC2=O)cc1 (stereo unspecified),411,-17.7% (inactive),-249% (inactive),188,1.91,-1.05,0.242,16% (inactive),-0.351 (inactive),-1.6e-05 (inactive),0.00521 (inactive),inactive,1.78% (inactive)
COc1ccc(S(=O)(=O)N2CCC(N3CCCCC3)CC2)cc1,454,-22.7% (inactive),-217% (inactive),148,0.445,-1.43,-2.35,29.3% (inactive),-0.314 (inactive),-2e-05 (inactive),0.00443 (inactive),inactive,68% (active)
COc1ccc(C2CC(C(F)(F)F)n3ncc(C(=O)Nc4cccc(O)c4)c3N2)cc1OC (stereo unspecified),494,-6.1% (inactive),-14.4% (inactive),119,-0.0495,0.084,-0.887,1.75% (inactive),-0.483 (inactive),-0.00017 (inactive),0.0043 (inactive),active; weak signal in gallbladder and intestine,-4.48% (inactive)
Cc1cc(OCCN2CCCCC2)nc2ccccc12,482,6.3% (inactive),-39.5% (inactive),95,1.18,-0.61,-0.992,26.3% (inactive),-0.332 (inactive),1.4e-05 (inactive),0.0054 (inactive),inactive,39.2% (inactive)
CCC1(C)Cc2c(sc3c2c(=O)n(C)c2nnc(SCc4ccc5c(c4)OCO5)n32)CO1 (stereo unspecified),497,-11% (inactive),34% (inactive),98.6,1.16,0.737,-1.44,22.3% (inactive),-0.418 (inactive),9.4e-07 (inactive),0.00552 (inactive),inactive,46.1% (inactive)
CCN(CC)CCCn1c(C)cc2c(c1=O)C(c1cccc(Cl)c1)C(C#N)=C(N)O2 (stereo unspecified),448,13.8% (inactive),-49.3% (inactive),146,-0.339,0.269,1.37,2.46% (inactive),-0.388 (inactive),-4.3e-05 (inactive),0.00525 (inactive),inactive,-6.29% (inactive)
COc1ccc(N2CCN(C3CC(=O)NC3=O)CC2)cc1 (stereo unspecified),540,-26.9% (inactive),-161% (inactive),176,0.114,-0.641,-1.94,9.82% (inactive),-0.548 (inactive),-4.7e-05 (inactive),0.00484 (inactive),inactive,5.23% (inactive)
O/N=C1\CCc2cc(Cl)ccc21,384,-4% (inactive),-24.4% (inactive),101,-3.01,0.785,-0.837,-0.159% (inactive),-0.48 (inactive),-0.000244 (inactive),0.0047 (inactive),inactive,-12.6% (inactive)
O=C1CCC(=O)N1CN(C(=O)c1ccco1)c1ccc(Cl)c(Cl)c1,481,1.1% (inactive),-72.5% (inactive),125,-1.21,0.938,0.134,-3.5% (inactive),-0.562 (inactive),-2.3e-05 (inactive),0.00659 (inactive),inactive,-12.3% (inactive)
COc1ccc(/C(O)=C2\C(=O)C(=O)N(CCN(C)C)C2c2cccc(OC)c2OC)cc1 (stereo unspecified),614,-5.4% (inactive),-56.5% (inactive),192,0.97,0.147,-0.253,9.61% (inactive),-0.338 (inactive),-2.9e-05 (inactive),0.00479 (inactive),inactive,-2.59% (inactive)
COC(=O)c1sc(NC(=O)C(C)C)c(C(=O)OC)c1C,354,-0.5% (inactive),29.8% (inactive),93.5,-0.757,-0.742,1.06,3.42% (inactive),-0.426 (inactive),-1.5e-05 (inactive),0.00623 (inactive),inactive,-7.45% (inactive)
c1ccc(C2Nc3ccccc3-c3nc4ccccc4n32)nc1 (stereo unspecified),467,5.5% (inactive),-27.5% (inactive),101,-0.673,0.738,-0.0231,12.3% (inactive),-0.495 (inactive),-1.1e-05 (inactive),0.00682 (inactive),inactive,-35.3% (inactive)
CCOC(=O)C(CC(=O)O)N1CCCCC1 (stereo unspecified),485,-6.2% (inactive),-40.2% (inactive),89.2,-1.03,1.55,-0.781,3.5% (inactive),-0.367 (inactive),4.4e-05 (inactive),0.00418 (inactive),inactive,-13.4% (inactive)
COc1ccccc1-c1nnc2sc(COc3ccccc3)nn12,670,-8.1% (inactive),-201% (inactive),161,0.204,-1.19,2.54,-16.8% (inactive),-0.444 (inactive),-0.000151 (inactive),0.00451 (inactive),inactive,5.33% (inactive)
C1CCCN(CCCCN2CCCCCC2)CC1,575,-1.5% (inactive),-211% (inactive),129,-2.5,1.44,-0.0614,-5.89% (inactive),-0.456 (inactive),-0.000347 (inactive),0.00726 (inactive),inactive,-11.5% (inactive)
COC(=O)c1[nH]c2cc(OC)ccc2c1NC(=O)CN1CCC(C(N)=O)CC1,363,2.6% (inactive),14.4% (inactive),134,0.612,-0.732,-0.532,9.42% (inactive),-0.434 (inactive),-0.000147 (inactive),0.00651 (inactive),inactive,25.6% (inactive)
CN1C(=O)N(c2ccccc2)C(Nc2nncs2)C1(C)C (stereo unspecified),438,3.5% (inactive),-58.9% (inactive),167,-0.342,0.524,0.181,-2.29% (inactive),-0.341 (inactive),-2.5e-05 (inactive),0.00481 (inactive),inactive,1.2% (inactive)
COc1ccccc1C(=O)NC(=Nc1nc2ccccc2o1)NC(=O)c1ccccc1OC,511,-2.8% (inactive),0.2% (inactive),100,-1.24,-0.586,0.38,-2.91% (inactive),-0.572 (inactive),-9.6e-05 (inactive),0.0126 (inactive),inactive,-7.36% (inactive)
Cc1ccc(S(=O)(=O)c2cc3c(=O)n4ccccc4nc3n(C)c2=N)cc1,563,-16.4% (inactive),-78% (inactive),162,0.476,-0.181,0.227,-16.8% (inactive),-0.453 (inactive),-3.3e-05 (inactive),0.00439 (inactive),inactive,1.37% (inactive)
COc1cccc(COc2nc3c(c(=O)n(C)c(=O)n3C)n2C)c1,456,-4.5% (inactive),-99.3% (inactive),164,-0.352,0.147,-0.806,-7.28% (inactive),-0.325 (inactive),-1.3e-06 (inactive),0.00578 (inactive),inactive,5.71% (inactive)
O=C(Nc1ncn[nH]1)c1c(Cl)ccc(Cl)c1Cl,597,-1.6% (inactive),20% (inactive),162,-1.37,0.992,0.69,-15% (inactive),-0.362 (inactive),-8.7e-06 (inactive),0.00528 (inactive),inactive,0.721% (inactive)
CCCC1C2C(=O)N(c3ccccc3OC)C(=O)C2ON1c1ccccc1 (stereo unspecified),329,-20.4% (inactive),-107% (inactive),93.8,1.11,1.02,0.149,11.3% (inactive),-0.536 (inactive),-2.6e-05 (inactive),0.00508 (inactive),inactive,32.4% (inactive)
CC1C[C@@]2(NC(=O)NC2=O)C(C)CN1C (stereo partly specified),510,-6.8% (inactive),-91.9% (inactive),118,1.06,-0.13,-0.779,-3.98% (inactive),-0.499 (inactive),-0.000117 (inactive),0.00539 (inactive),inactive,6.02% (inactive)
Cc1cc(C)n(C(=O)CN2C(=O)CCC2=O)n1,406,-19% (inactive),-169% (inactive),155,-0.373,-0.831,-0.956,-5.62% (inactive),-0.249 (inactive),1.9e-05 (inactive),0.00506 (inactive),inactive,17.3% (inactive)
